Test results published in ChEMBL document CHEMBL3769317, “Aminothiazoles as Potent and Selective Sirt2 Inhibitors: A Structure-Activity Relationship Study” (J Med Chem, 2016).
Structures can show the parent of a compound that is named as a salt. Active and inactive are the calls of the source. The calls are words filed in the database; no cut-off is given here. Where a SMILES comes first, the peptide text is derived from it. Bridges are numbered along the chain shown (N, C = ends). The star is where a group is joined. Tfa = O=C(C(F)(F)F)*

How the values were obtained:
[1] = target: T1, NAD-dependent protein deacetylase sirtuin-2 (Homo sapiens, UniProt Q8IXJ6); experiment: Inhibition of N-terminal his6-tagged human SIRT2 (25 to 389 amino acids) using ZMAL as substrate after 4 hrs by fluorescence-based microplate reader method
T1 sequence (Q8IXJ6 whole entry): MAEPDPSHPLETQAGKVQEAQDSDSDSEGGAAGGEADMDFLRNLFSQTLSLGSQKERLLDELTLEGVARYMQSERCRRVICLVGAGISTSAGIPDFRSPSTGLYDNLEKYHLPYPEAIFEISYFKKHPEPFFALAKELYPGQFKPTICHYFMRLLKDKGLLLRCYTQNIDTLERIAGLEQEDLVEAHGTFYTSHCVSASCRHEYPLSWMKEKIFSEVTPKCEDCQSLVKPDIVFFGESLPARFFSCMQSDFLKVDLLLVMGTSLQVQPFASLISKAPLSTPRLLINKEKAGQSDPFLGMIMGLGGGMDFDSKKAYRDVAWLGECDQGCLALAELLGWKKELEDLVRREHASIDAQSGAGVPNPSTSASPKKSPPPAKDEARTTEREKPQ

[2] = target: T2, NAD-dependent protein deacetylase sirtuin-2 (Homo sapiens) (UniProt Q8IXJ6); experiment: Inhibition of SIRT2 in human HeLa cells assessed as tubulin acetylation at 10 uM after 1 hr by Western blotting method; type: cell-based
T2 sequence (whole entry): T1 sequence (Q8IXJ6 whole entry)
Method in brief: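 HeLa cells grown in high-glucose DMEM with 10% FCS and kanamycin at 37 °C, 5% CO2. 1.5 x 10^4 cells per well were plated overnight, then exposed to compound for 1 h from 10 mM DMSO stocks, with DMSO vehicle controls. Cells were lysed in reducing sample buffer and run on SDS-PAGE/PVDF. Blots were probed for acetyl-α-tubulin Lys40 (6-11B-1) and then GAPDH. Values were normalized to the mean control on the same blot.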

[3] = target: T2, NAD-dependent protein deacetylase sirtuin-2 (Homo sapiens); experiment: Inhibition of SIRT2 in human HeLa cells assessed as tubulin hyperacetylation at 10 uM after 1 hr by DAPI staining-based immunofluorescence microscopy relative to control; type: cell-based
Method in brief: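 HeLa cells, 0.5 x 10^4 per 12 mm coverslip, were plated overnight, then exposed for 1 h to 10 µM compound added from 10 mM DMSO stocks, with DMSO vehicle controls. The microtubule network was immunostained for acetylation and nuclei were counterstained with DAPI, followed by immunofluorescence microscopy.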

[4] = target: T3, NAD-dependent protein deacetylase sirtuin-1 (Homo sapiens) (UniProt Q96EB6); experiment: Inhibition of GST-tagged human SIRT1 (133 to 747 amino acids) using ZMAL as substrate at 200 uM after 4 hrs by fluorescence-based microplate reader method
T3 sequence (whole entry): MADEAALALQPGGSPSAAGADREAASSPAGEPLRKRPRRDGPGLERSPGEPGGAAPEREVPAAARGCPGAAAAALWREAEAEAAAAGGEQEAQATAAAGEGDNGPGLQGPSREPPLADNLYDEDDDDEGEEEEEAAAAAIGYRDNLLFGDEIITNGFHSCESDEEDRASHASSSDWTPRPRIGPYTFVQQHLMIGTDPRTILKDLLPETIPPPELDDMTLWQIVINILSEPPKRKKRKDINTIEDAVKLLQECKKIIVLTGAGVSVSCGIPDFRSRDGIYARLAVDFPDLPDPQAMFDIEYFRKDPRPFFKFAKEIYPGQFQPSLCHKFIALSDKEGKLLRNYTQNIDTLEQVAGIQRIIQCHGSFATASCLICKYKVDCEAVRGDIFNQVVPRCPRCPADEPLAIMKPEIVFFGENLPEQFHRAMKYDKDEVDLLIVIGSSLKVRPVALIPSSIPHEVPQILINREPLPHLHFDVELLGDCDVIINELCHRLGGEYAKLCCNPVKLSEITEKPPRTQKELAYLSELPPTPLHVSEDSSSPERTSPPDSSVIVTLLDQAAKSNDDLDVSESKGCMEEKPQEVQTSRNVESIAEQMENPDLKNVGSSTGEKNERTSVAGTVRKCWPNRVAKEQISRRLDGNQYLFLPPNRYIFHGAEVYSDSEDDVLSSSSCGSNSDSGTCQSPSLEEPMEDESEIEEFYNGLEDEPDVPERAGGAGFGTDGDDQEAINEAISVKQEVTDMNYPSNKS

[5] = target: T1, NAD-dependent protein deacetylase sirtuin-2; experiment: Inhibition of human SIRT2
[6] = target: T1, NAD-dependent protein deacetylase sirtuin-2; experiment: Inhibition of human SIRT2 using RHKK(Ac)-AMC as substrate preincubated for 10 mins followed by substrate addition by fluorescence assay
[7] = target: T4, NAD-dependent protein deacetylase sirtuin-1 (Homo sapiens, UniProt Q96EB6); experiment: Inhibition of human SIRT1 using RHKK(Ac)-AMC as substrate preincubated for 10 mins followed by substrate addition by fluorescence assay
T4 sequence (Q96EB6 whole entry): T3 sequence (whole entry)

[8] = target: T4, NAD-dependent protein deacetylase sirtuin-1; experiment: Inhibition of GST-tagged human SIRT1 (133 to 747 amino acids) using ZMAL as substrate after 4 hrs by fluorescence-based microplate reader method
[9] = target: T4, NAD-dependent protein deacetylase sirtuin-1; experiment: Inhibition of human SIRT1 by fluorometric assay
Method in brief: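 Fluorescence-based homogeneous assay with ZMAL (Cbz-Lys(acetyl)-AMC) substrate at 10,5 µM final and NAD+ at 500 µM final, in Tris/NaCl/KCl buffer pH 8.0 with 5% (v/v) DMSO final. Incubated 4 h at 37 °C, then stopped with trypsin/nicotinamide for 20 min at 37 °C. Read at ex 390/em 460 nm against no-inhibitor controls, at least duplicates.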

Cc1cc(C)nc(SCC(=O)Nc2ncc(Cc3cccc4ccc(Cl)cc34)s2)n1
IC50 [1]: 0.18 µM | inhibition [2]: Active | inhibition [3]: Active | inhibition [4]: 29%

CC(C)[C@@H]1NC(=O)[C@H](Cc2c[nH]cn2)NC(=O)[C@H](Cc2ccc(O)cc2)NC(=O)[C@H]([C@@H](C)O)NC(=O)[C@H](Cc2c[nH]cn2)NC(=O)[C@H](Cc2ccc(O)cc2)NC(=O)CSC[C@@H](C(N)=O)NC(=O)[C@H](Cc2ccc(O)cc2)NC(=O)[C@H](Cc2ccc(O)cc2)NC(=O)[C@H](CC(N)=O)NC(=O)[C@H]([C@@H](C)O)NC(=O)[C@H](CCCNC(=N)N)NC(=O)[C@H](CCCNC(=N)N)NC(=O)[C@H](CCCCNC(=O)C(F)(F)F)NC1=O ({CH2CO}-YHTYHVK(Tfa)RRTNYYC-NH2; thioether N-14)
IC50 [5]: 0.001 µM

COc1ccc2ccccc2c1Cn1cnc2sc3c(c2c1=O)CCC(NCc1cccnc1)C3 (stereo not given)
IC50 [6]: 1.45 µM | IC50 [7]: > 100 µM

Cc1cc(C)nc(SCC(=O)Nc2ncc(Cc3cccc4ccccc34)s2)n1
inhibition [4]: < 10% | IC50 [8]: > 50 µM

N#C/C(=C/c1ccc(-c2cc(Cl)ccc2Cl)o1)C(=O)Nc1cccc2ncccc12
IC50 [9]: > 40 µM
